According to ChEMBL document CHEMBL1641580, “Identification of 3-phenylaminoquinolinium and 3-phenylaminopyridinium salts as new agents against opportunistic fungal pathogens” (Bioorg Med Chem, 2011):
Activity calls are given as the source filed them. The rule behind the calls is not given here.

Key:
Candida albicans [1] = assay: Antifungal activity against Candida albicans ATCC 90028 at 20 ug/mL by microscopy; format: functional, organism-based
Procedure, shortened: (§1)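 Modified NCCLS microdilution. Samples in DMSO serially diluted in saline and tested in duplicate against inocula standardized to 0.5 McFarland. Broths: C. albicans SDB or RPMI 1640; C. neoformans SDB; A. fumigatus YM broth. Highest final concentration 20 µg/mL. MIC read visually as the lowest concentration with no detectable growth (for Alamar Blue wells, no blue-to-pink change).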

Aspergillus fumigatus [2] = assay: Fungicidal activity against Aspergillus fumigatus ATCC 90906 at 20 ug/mL; format: functional, organism-based
Candida albicans [3] = assay: Antifungal activity against Candida albicans ATCC 90028 assessed as inhibition of fungal growth at 20 ug/mL by alamar blue assay; format: functional, organism-based
Procedure, shortened: (§2)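 Broth microdilution modified from NCCLS. DMSO stocks serially diluted in saline and plated in duplicate. Inoculum set by 0.5 McFarland standard. Media: C. albicans in SDB or RPMI 1640; C. neoformans in SDB; A. fumigatus in RPMI-1640 + 5% Alamar Blue. Highest final concentration 20 µg/mL. Plates read before and after incubation by fluorescence 544ex/590em (A. fumigatus) or OD 630 nm. IC50 from percent growth vs concentration.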

Aspergillus fumigatus [4] = assay: Antifungal activity against Aspergillus fumigatus ATCC 90906 assessed as inhibition of fungal growth at 20 ug/mL by alamar blue assay; format: functional, organism-based; procedure, shortened: as §2
Candida albicans [5] = assay: Fungicidal activity against Candida albicans ATCC 90028 at 20 ug/mL; format: functional, organism-based
Aspergillus fumigatus [6] = assay: Antifungal activity against Aspergillus fumigatus ATCC 90906 at 20 ug/mL by microscopy; format: functional, organism-based; procedure, shortened: as §1
Cryptococcus neoformans [7] = assay: Antifungal activity against Cryptococcus neoformans ATCC 90113 at 20 ug/mL by microscopy; format: functional, organism-based; procedure, shortened: as §1
Cryptococcus neoformans [8] = assay: Fungicidal activity against Cryptococcus neoformans ATCC 90113 at 20 ug/mL; format: functional, organism-based
Vero = assay: Cytotoxicity against african green monkey Vero cells at 20 ug/mL after 48 hrs by neutral red assay; format: cell-based; conditions: chlorocebus sabaeus
Procedure, shortened: (§3)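 Vero kidney fibroblasts seeded at 25,000 cells/well and grown 24 h, then exposed to samples up to 20 µg/ml for 48 h. Viable cells measured by neutral red assay. IC50 taken from growth-inhibition vs concentration curves. DMSO served as vehicle control.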

Cryptococcus neoformans [9] = assay: Antifungal activity against Cryptococcus neoformans ATCC 90113 assessed as inhibition of fungal growth at 20 ug/mL by alamar blue assay; format: functional, organism-based; procedure, shortened: as §2
Cryptococcus neoformans [10] = assay: Antifungal activity against Cryptococcus neoformans ATCC 90113 assessed as inhibition of fungal growth by alamar blue assay; format: functional, organism-based; procedure, shortened: as §2
[11] = Cytotoxicity against african green monkey Vero cells after 48 hrs by neutral red assay; format: cell-based; conditions: chlorocebus sabaeus, read-out: TC50; procedure, shortened: as §3
Cryptococcus neoformans [12] = assay: Fungicidal activity against Cryptococcus neoformans ATCC 90113; format: functional
Candida albicans [13] = assay: Antifungal activity against Candida albicans ATCC 90028 by microscopy; format: functional; procedure, shortened: as §1
Candida albicans [14] = assay: Antifungal activity against Candida albicans ATCC 90028 assessed as inhibition of fungal growth by alamar blue assay; format: functional, organism-based; procedure, shortened: as §2
Cryptococcus neoformans [15] = assay: Antifungal activity against Cryptococcus neoformans ATCC 90113 by microscopy; format: functional
Procedure, shortened: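 Modified NCCLS microdilution. Samples in DMSO serially diluted in saline and tested in duplicate against inocula standardized to 0.5 McFarland. Highest final concentration 20 µg/mL. MIC read visually as the lowest concentration with no detectable growth (for Alamar Blue wells, no blue-to-pink change).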

Candida albicans [16] = assay: Fungicidal activity against Candida albicans ATCC 90028; format: functional
Aspergillus fumigatus [17] = assay: Antifungal activity against Aspergillus fumigatus ATCC 90906 by microscopy; format: functional; procedure, shortened: as §1
Aspergillus fumigatus [18] = assay: Antifungal activity against Aspergillus fumigatus ATCC 90906 assessed as inhibition of fungal growth by alamar blue assay; format: functional, organism-based; conditions: Aspergillus fumigatus, ATCC 90906; read-out: IC50; procedure, shortened: as §2
Aspergillus fumigatus [19] = assay: Fungicidal activity against Aspergillus fumigatus ATCC 90906; format: functional

SMILES | Activity (Candida albicans [1]) | Activity (Aspergillus fumigatus [2]) | inhibition (Candida albicans [3]) | inhibition (Aspergillus fumigatus [4]) | Activity (Candida albicans [5]) | Activity (Aspergillus fumigatus [6]) | Activity (Cryptococcus neoformans [7]) | Activity (Cryptococcus neoformans [8]) | Activity (Vero) | inhibition (Cryptococcus neoformans [9]) | IC50 (Cryptococcus neoformans [10]) | CC50 at 48 h [11] | MFC (Cryptococcus neoformans [12]) | MIC (Candida albicans [13]) | IC50 (Candida albicans [14]) | MIC (Cryptococcus neoformans [15]) | MFC (Candida albicans [16]) | MIC (Aspergillus fumigatus [17]) | IC50 (Aspergillus fumigatus [18]) | MFC (Aspergillus fumigatus [19])
C[n+]1cc(Nc2cccc(Cl)c2)cc2ccccc21.[I-] | inactive | inactive | inactive | inactive | inactive | inactive | inactive | inactive | Non-toxic | inactive |  |  |  |  |  |  |  |  |  | 
C[n+]1cccc(N(CCCCCC2CCCCC2)c2ccc(F)cc2)c1.[I-] | inactive | inactive | inactive | inactive | inactive | inactive |  |  |  |  | 1.4 µg/mL | > 10 µg/mL | 2.5 µg/mL | 20 µg/mL | 9.6 µg/mL | 2.5 µg/mL |  |  |  | 
COc1ccc(N(CCCCCC2CCCCC2)c2ccc[n+](C)c2)cc1.[I-] |  |  |  | inactive |  |  |  |  |  |  | 1.4 µg/mL | > 10 µg/mL | 2.5 µg/mL | 10 µg/mL | 5.1 µg/mL | 2.5 µg/mL | 20 µg/mL |  |  | 
C[n+]1cc(N(CCCCCC2CCCCC2)c2ccc(Cl)cc2)cc2ccccc21.[I-] |  |  |  |  |  |  |  |  |  |  | 0.4 µg/mL | 10 µg/mL | 2.5 µg/mL | 1.3 µg/mL | 0.5 µg/mL | 0.6 µg/mL | 5 µg/mL | 1.3 µg/mL | 0.8 µg/mL | 10 µg/mL
C[n+]1cccc(N(CCCCCC2CCCCC2)c2cccc(C#N)c2)c1.[I-] | inactive |  | inactive | inactive | inactive |  |  |  |  |  | 3.5 µg/mL | > 10 µg/mL | 5 µg/mL |  |  | 5 µg/mL |  |  |  | 
C[n+]1cccc(N(CCCCCC2CCCCC2)c2ccccc2)c1.[I-] | inactive | inactive | inactive |  | inactive | inactive |  |  |  |  | 1.5 µg/mL | > 10 µg/mL | 2.5 µg/mL | 20 µg/mL | 8.3 µg/mL | 2.5 µg/mL |  |  | 19.7 µg/mL | 
Cc1cccc(N(CCCCCC2CCCCC2)c2ccc[n+](C)c2)c1.[I-] |  |  |  |  |  |  |  |  |  |  | 1.4 µg/mL | > 10 µg/mL | 2.5 µg/mL | 5 µg/mL | 3 µg/mL | 2.5 µg/mL | 10 µg/mL | 10 µg/mL | 8.7 µg/mL | 20 µg/mL
C[n+]1cccc(Nc2ccccc2)c1.[I-] |  |  |  |  |  |  |  |  | Non-toxic |  |  |  |  |  |  |  |  |  |  | 
C[n+]1cc(Nc2ccccc2Cl)cc2ccccc21.[I-] | inactive | inactive | inactive | inactive | inactive | inactive | inactive | inactive | Non-toxic | inactive |  |  |  |  |  |  |  |  |  | 
Clc1ccc(Nc2cc3ccccc3[n+](CCCCCc3ccccc3)c2)cc1.[I-] |  |  |  |  |  |  |  |  |  |  | 4 µg/mL | > 25 µg/mL | 12.5 µg/mL | > 20 µg/mL | 15 µg/mL | 6.3 µg/mL | > 20 µg/mL | > 20 µg/mL | 10 µg/mL | > 20 µg/mL
C[n+]1cc(N(CCCCCC2CCCCC2)c2cccc(Cl)c2)cc2ccccc21.[I-] |  |  |  |  |  |  |  |  |  |  | 0.9 µg/mL | > 10 µg/mL | 5 µg/mL | 2.5 µg/mL | 0.9 µg/mL | 1.3 µg/mL | 10 µg/mL | 2.5 µg/mL | 1 µg/mL | 10 µg/mL
C[n+]1cccc(N(CCCCCC2CCCCC2)c2ccccc2C(F)(F)F)c1.[I-] |  |  |  | inactive |  |  |  |  |  |  | 2.3 µg/mL |  | 5 µg/mL | 5 µg/mL | 2.6 µg/mL | 5 µg/mL | 5 µg/mL |  |  | 
COc1cccc(N(CCCCCC2CCCCC2)c2ccc[n+](C)c2)c1.[I-] |  |  |  | inactive |  |  |  |  |  |  | 3.6 µg/mL | > 10 µg/mL | 5 µg/mL | 20 µg/mL | 8.9 µg/mL | 5 µg/mL | > 20 µg/mL |  |  | 
COc1ccccc1N(CCCCCC1CCCCC1)c1ccc[n+](C)c1.[I-] |  |  |  | inactive |  |  |  |  |  |  | 3 µg/mL |  | 5 µg/mL | 10 µg/mL | 5 µg/mL | 5 µg/mL | 10 µg/mL |  |  | 
C[n+]1cccc(N(CCCCCC2CCCCC2)c2ccc(C(F)(F)F)cc2)c1.[I-] |  |  |  |  |  |  |  |  |  |  | 1.5 µg/mL | > 10 µg/mL | 5 µg/mL | 2.5 µg/mL | 1 µg/mL | 2.5 µg/mL | 10 µg/mL | 2.5 µg/mL | 1.5 µg/mL | 5 µg/mL
C[n+]1cc(N(CCCCCC2CCCCC2)c2ccccc2)cc2ccccc21.[I-] |  |  |  |  |  |  |  |  |  |  | 0.2 µg/mL | 9.8 µg/mL | 0.6 µg/mL | 2.5 µg/mL | 1.2 µg/mL | 0.3 µg/mL | 2.5 µg/mL | 10 µg/mL | 4.6 µg/mL | 10 µg/mL
C[n+]1cccc(N(CCCCCC2CCCCC2)c2cccc(Cl)c2)c1.[I-] |  |  |  |  |  |  |  |  |  |  | 0.7 µg/mL | > 10 µg/mL | 1.3 µg/mL | 5 µg/mL | 3 µg/mL | 1.3 µg/mL | 10 µg/mL | 20 µg/mL | 12.4 µg/mL | 20 µg/mL
C[n+]1cccc(N(CCCCCC2CCCCC2)c2ccc(C#N)cc2)c1.[I-] |  |  |  | inactive |  |  |  |  |  |  | 2.6 µg/mL | > 10 µg/mL | 5 µg/mL | 20 µg/mL | 19 µg/mL | 5 µg/mL | > 20 µg/mL |  |  | 
C[n+]1cccc(N(CCCCCC2CCCCC2)c2ccccc2C#N)c1.[I-] |  |  |  | inactive |  |  |  |  |  |  | 6.6 µg/mL | > 10 µg/mL | 20 µg/mL |  |  | 10 µg/mL |  |  |  | 
